Reference: ChEMBL document CHEMBL5653631, “A Potent and Selective ULK1 Inhibitor Suppresses Autophagy and Sensitizes Cancer Cells to Nutrient Stress” (iScience, 2018)

Assays:
[1] = molecular target: T1, Mitogen-activated protein kinase kinase kinase 2 (Homo sapiens) (UniProt Q9Y2U5); experiment: Inhibition of human recombinant MAP3K2 at 500 nM related to control ULK1
T1 sequence (whole entry): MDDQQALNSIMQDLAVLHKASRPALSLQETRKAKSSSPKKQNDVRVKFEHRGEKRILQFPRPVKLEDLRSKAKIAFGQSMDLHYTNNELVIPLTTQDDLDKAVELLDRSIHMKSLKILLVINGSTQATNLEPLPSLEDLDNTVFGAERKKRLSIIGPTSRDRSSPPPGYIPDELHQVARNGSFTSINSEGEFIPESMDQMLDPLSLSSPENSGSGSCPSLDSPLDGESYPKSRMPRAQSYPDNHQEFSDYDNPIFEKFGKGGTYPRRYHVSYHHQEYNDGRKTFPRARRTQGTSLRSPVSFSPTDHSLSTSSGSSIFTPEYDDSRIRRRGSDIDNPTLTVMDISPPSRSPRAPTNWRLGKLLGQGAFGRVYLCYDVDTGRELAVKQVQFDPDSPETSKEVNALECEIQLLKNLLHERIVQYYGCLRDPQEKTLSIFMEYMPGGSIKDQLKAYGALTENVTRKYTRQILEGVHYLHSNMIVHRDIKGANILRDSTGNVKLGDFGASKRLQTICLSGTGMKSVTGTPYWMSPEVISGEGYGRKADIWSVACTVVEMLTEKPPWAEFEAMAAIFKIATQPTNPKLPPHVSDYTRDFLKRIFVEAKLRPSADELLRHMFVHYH

[2] = molecular target: Cyclin-dependent kinase 13 (Homo sapiens) (UniProt Q14004); experiment: Inhibition of human recombinant CHED at 15 nM related to control ULK1
Sequence of Cyclin-dependent kinase 13 (Homo sapiens) (Q14004 whole entry, looked up): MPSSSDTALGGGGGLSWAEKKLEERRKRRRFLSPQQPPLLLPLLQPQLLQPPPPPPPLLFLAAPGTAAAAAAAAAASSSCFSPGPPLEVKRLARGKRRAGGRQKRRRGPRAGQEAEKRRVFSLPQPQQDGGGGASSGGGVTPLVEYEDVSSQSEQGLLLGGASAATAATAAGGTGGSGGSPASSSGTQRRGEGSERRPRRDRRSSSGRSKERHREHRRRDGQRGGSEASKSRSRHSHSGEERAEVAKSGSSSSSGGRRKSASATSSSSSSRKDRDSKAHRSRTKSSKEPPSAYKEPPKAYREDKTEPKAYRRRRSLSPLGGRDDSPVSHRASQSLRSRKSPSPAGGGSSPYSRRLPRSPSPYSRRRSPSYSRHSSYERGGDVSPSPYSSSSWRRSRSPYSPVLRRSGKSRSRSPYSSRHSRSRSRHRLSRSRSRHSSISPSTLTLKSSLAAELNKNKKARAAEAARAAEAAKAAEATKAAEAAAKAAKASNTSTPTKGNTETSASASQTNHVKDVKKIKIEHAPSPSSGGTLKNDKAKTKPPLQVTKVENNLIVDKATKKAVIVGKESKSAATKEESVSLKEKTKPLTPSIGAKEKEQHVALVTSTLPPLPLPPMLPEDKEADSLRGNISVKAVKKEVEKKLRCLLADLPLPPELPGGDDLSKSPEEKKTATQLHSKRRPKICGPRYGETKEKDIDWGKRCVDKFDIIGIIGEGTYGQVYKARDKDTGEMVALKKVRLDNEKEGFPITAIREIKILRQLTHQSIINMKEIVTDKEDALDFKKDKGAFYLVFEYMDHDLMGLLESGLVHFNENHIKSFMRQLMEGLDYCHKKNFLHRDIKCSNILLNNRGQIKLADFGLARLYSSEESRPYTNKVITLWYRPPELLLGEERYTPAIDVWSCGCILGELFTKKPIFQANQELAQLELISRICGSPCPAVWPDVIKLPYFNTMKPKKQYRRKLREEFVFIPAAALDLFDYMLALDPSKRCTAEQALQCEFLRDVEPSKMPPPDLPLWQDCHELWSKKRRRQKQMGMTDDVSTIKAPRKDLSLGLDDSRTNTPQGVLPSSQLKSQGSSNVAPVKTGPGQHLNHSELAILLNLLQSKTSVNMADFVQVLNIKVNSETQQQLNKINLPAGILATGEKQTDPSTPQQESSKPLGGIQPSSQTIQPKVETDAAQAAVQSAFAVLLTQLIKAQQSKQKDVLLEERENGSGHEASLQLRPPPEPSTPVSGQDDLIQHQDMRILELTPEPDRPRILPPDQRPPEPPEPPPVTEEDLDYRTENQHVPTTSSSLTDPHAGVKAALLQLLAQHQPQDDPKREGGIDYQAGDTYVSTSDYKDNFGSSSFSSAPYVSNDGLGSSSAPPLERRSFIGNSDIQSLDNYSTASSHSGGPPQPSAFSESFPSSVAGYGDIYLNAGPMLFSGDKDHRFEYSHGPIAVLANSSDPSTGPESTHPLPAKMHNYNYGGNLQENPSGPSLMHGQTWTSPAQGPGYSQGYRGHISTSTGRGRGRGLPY

[3] = molecular target: Tyrosine-protein kinase Fes/Fps (Homo sapiens) (UniProt P07332); experiment: Inhibition of human recombinant FES at 15 nM related to control ULK1
Sequence of Tyrosine-protein kinase Fes/Fps (Homo sapiens) (P07332 whole entry): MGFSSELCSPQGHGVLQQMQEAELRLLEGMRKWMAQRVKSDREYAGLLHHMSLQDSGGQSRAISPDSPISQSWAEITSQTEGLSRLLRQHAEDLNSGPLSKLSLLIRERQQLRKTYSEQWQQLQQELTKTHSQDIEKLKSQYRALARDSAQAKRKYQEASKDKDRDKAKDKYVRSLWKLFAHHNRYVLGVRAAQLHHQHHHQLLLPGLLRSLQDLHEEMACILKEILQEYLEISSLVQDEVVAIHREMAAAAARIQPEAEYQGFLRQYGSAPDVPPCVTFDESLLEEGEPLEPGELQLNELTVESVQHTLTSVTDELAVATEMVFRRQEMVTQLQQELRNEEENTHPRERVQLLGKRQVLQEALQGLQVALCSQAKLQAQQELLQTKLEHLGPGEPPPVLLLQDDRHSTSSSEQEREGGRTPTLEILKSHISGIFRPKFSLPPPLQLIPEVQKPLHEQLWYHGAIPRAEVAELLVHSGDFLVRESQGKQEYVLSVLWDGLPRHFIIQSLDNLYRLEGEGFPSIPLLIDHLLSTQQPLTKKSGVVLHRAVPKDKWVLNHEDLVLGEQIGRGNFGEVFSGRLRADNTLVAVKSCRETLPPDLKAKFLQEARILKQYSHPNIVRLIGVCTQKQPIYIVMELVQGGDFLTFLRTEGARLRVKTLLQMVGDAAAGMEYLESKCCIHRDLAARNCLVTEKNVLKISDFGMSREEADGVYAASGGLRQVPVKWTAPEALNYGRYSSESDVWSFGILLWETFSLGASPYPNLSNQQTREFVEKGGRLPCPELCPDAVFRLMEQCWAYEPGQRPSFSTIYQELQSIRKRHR

[4] = molecular target: T2, Tyrosine-protein kinase JAK3 (Homo sapiens) (UniProt P52333); experiment: Inhibition of human recombinant JAK3 at 15 nM related to control ULK1
T2 sequence (whole entry): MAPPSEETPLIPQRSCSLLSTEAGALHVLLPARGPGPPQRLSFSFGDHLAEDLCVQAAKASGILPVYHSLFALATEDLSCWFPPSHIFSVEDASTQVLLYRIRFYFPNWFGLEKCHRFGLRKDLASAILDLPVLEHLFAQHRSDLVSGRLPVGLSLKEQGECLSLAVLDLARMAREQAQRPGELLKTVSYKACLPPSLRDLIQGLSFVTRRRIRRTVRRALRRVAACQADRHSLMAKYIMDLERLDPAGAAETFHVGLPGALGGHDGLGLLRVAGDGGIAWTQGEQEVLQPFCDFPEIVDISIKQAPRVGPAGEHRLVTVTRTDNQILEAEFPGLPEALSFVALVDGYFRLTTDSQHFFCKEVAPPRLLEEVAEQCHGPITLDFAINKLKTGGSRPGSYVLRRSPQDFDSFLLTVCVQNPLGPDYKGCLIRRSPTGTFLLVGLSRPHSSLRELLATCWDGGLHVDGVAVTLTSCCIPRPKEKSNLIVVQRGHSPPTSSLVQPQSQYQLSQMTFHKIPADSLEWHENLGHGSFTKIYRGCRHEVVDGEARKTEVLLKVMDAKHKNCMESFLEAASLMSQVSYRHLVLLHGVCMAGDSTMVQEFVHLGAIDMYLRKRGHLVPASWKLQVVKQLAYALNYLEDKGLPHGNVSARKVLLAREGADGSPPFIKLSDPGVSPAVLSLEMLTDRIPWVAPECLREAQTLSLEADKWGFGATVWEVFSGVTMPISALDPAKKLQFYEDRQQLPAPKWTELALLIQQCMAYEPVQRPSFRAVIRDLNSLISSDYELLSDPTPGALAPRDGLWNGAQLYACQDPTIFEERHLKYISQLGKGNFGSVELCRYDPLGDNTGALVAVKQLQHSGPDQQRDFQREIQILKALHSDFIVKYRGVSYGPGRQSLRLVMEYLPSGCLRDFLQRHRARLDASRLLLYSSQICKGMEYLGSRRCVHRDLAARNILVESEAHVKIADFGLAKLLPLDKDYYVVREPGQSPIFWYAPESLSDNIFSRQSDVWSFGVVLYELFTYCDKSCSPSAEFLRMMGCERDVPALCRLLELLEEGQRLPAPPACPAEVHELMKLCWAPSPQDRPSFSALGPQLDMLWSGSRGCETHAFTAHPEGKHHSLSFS

[5] = molecular target: Bone morphogenetic protein receptor type-1B (Homo sapiens) (UniProt O00238); experiment: Inhibition of human recombinant BMPR1B at 15 nM related to control ULK1
Sequence of Bone morphogenetic protein receptor type-1B (Homo sapiens) (O00238 whole entry): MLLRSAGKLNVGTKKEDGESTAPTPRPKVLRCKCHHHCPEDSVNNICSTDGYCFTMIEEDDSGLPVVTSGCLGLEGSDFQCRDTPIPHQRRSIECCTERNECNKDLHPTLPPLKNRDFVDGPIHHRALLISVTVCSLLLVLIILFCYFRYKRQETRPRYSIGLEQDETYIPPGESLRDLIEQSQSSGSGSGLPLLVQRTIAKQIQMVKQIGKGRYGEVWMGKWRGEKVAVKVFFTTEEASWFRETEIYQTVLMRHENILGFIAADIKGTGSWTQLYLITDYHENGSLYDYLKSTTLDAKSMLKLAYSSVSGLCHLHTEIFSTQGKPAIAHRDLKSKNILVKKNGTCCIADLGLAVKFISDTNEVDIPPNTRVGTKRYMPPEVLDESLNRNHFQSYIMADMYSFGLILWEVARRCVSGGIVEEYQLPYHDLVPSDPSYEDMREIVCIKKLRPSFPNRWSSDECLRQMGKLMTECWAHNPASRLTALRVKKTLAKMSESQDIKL

[6] = molecular target: T2, Tyrosine-protein kinase JAK3 (Homo sapiens); experiment: Inhibition of human recombinant JAK3 at 40 nM related to control ULK1
[7] = molecular target: Tyrosine-protein kinase Tec (Homo sapiens) (UniProt P42680); experiment: Inhibition of human recombinant TEC at 40 nM in presence of ATP by radiometric assay relative to control
Sequence of Tyrosine-protein kinase Tec (Homo sapiens) (P42680 whole entry, looked up): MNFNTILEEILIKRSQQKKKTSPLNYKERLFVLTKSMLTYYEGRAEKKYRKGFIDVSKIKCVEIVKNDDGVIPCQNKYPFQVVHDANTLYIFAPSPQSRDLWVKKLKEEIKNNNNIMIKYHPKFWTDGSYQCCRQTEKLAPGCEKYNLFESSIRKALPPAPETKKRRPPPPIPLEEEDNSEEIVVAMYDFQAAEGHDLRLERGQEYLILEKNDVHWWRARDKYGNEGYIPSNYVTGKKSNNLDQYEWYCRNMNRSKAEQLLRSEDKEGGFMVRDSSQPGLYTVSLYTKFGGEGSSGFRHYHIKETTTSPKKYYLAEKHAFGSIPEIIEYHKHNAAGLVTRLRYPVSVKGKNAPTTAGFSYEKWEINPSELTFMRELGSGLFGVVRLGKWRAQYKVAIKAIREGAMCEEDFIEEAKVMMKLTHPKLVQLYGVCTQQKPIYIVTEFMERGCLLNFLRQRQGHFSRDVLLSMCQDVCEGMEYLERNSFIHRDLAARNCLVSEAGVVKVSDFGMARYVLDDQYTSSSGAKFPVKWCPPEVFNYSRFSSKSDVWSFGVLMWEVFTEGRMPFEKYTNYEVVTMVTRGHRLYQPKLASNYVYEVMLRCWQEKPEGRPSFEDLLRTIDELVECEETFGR

[8] = molecular target: Activin receptor type-1-like (Homo sapiens) (UniProt P37023); experiment: Inhibition of human recombinant ALK1 at 40 nM related to control ULK1
Sequence of Activin receptor type-1-like (Homo sapiens) (P37023 whole entry): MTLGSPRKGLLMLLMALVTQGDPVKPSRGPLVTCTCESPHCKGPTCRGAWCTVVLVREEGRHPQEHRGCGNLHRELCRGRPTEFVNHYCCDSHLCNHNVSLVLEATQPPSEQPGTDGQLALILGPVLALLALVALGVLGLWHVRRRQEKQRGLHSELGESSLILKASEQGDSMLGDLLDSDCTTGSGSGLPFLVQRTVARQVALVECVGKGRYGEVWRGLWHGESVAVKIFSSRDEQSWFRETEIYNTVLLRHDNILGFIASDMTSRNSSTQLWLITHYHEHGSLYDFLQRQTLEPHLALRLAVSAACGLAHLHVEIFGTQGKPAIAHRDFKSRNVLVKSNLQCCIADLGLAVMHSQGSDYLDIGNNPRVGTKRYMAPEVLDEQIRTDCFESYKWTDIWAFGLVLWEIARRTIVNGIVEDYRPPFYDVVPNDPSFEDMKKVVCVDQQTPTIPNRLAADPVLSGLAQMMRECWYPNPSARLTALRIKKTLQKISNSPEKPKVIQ
Summary of the method: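 Radiometric activity assays in a panel of 327 human recombinant kinases, each run in duplicate at one inhibitor concentration. Activity remaining is expressed as percent of vehicle control, and percent inhibition is calculated as 100% minus percent activity remaining.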

Compound: CNC(=O)c1ccccc1Oc1nc(Nc2cc(OC)c(OC)c(OC)c2)ncc1Br
- fold change (FC) [1]: 0.04

Compound: CC(C)[C@H](NC(=O)c1cc(-c2cnn3cc(-c4ccc(OCCN5CCCCC5)cc4)cnc23)cs1)C(F)(F)F
- fold change (FC) [2]: 0
- fold change (FC) [3]: 0
- fold change (FC) [4]: 0
- fold change (FC) [5]: 0.27

Compound: O=C(N[C@@H](C1CC1)C(F)(F)F)c1cc(-c2cnn3cc(-c4ccc(F)cc4)cnc23)cs1
- fold change (FC) [6]: 0
- inhibition [7]: 0%
- fold change (FC) [8]: 0.01
